{"source": "paper PMC8978659", "about": "(RSC Advances, 2021)", "system": "RAW264.7 cells", "experiment": "Cytotoxicity test, CCK-8", "type": "cell-based", "conditions": "10 μM, 48 h, CCK-8, OD 450 nm, duplicate independent experiments", "summary_of_the_method": "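RAW264.7 cells seeded at 1 × 10^5 per mL and exposed for 48 h to test compound at 0, 1.25, 2.5, 5 and 10 μM. CCK-8 reagent added, then 4 h at 37 °C protected from light. Absorbance read at 450 nm. Survival rate = OD of treated / OD of blank control; cytotoxic effect = 1 − survival rate.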"}
{"molecule": "NCC1CC(=S)N2CC3CCCN4CCCC(C34)C2C1", "note": "(stereo not shown) [M19, 13-Aminomethyl-15-thiomatrine]", "values": [{"measurement": "cell viability inhibition", "value": "about 20%"}]}
